Data set [1] is described as follows: Inhibition of MEK in human PrEC cells assessed as inhibition of ERK phosphorylation incubated for 60 mins by Western blotting analysis. The format is cell-based. The conditions noted are these: 1 h. In short, it runs like this:
(§1)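 Cells exposed for 60 min, then Western blot for phospho-ERK1/2 and total ERK1/2 with infrared imaging. […] DMSO control.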

Data set [2] can be described thus: Inhibition of MEK in human SK-MEL-2 cells expressing N-Ras2 Q61R mutant assessed as inhibition of ERK phosphorylation incubated for 60 mins by Western blotting analysis. The conditions noted are these: SK-MEL-2, 1 h. It is filed as cell-based. In short, it runs like this: as §1
In general terms: A western blot detects proteins with antibodies after separation by electrophoresis.

Another data set has as its system Malme-3M. Briefly: Antiproliferative activity against human Malme-3M cells expressing B-Raf V600E mutant assessed as decrease in cell growth incubated for 72 hrs by CellTiter-Glo based luminescence assay. It is filed as functional. In short, it runs like this:
(§2)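 Cells treated over 1 nmol/L to 20 μmol/L in 0.1% DMSO for 72 h at 37°C, 5% CO₂. Viable cells read by CellTiter-Glo luminescence. EC50 derived from proliferation data.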

Data set [3] relates to Melanocyte. Briefly: Inhibition of MEK in normal human Melanocyte cells assessed as decreased ERK phosphorylation at 2 micromol/L incubated for 60 mins by Western blotting analysis. The format is cell-based. The conditions noted are these: dose 2.0 µmol/L.
The nature of data set [4]: Inhibition of MEK in human SK-MEL-28 cells expressing B-Raf V600E mutant assessed as inhibition of ERK phosphorylation incubated for 60 mins by Western blotting analysis. It is filed as cell-based. The conditions noted are these: SK-MEL-28, 1 h. An outline of the steps:
as §1

The next data set deals with SK-MEL-28. Description: Antiproliferative activity against human SK-MEL-28 cells expressing B-Raf V600E mutant assessed as decrease in cell growth incubated for 72 hrs by CellTiter-Glo based luminescence assay. The format is functional. The conditions noted are these: SK-MEL-28, 72 h. In short, it runs like this:
as §2
In general terms: ATP-based viability assays read luminescence as a measure of living cells.

A short description of data set [5]: Inhibition of MEK in human Malme-3M cells expressing B-Raf V600E mutant assessed as inhibition of ERK phosphorylation incubated for 60 mins by Western blotting analysis. It is filed as cell-based. The following applies: 1 h. In short, it runs like this:
as §1

Data set [6] can be described thus: Inhibition of MEK in human A375P cells expressing B-Raf V600E mutant assessed as inhibition of ERK phosphorylation incubated for 60 mins by Western blotting analysis. It is filed as cell-based. The following applies: 1 h. An outline of the steps: as §1
In the next data set the test system is WM-NCI. Briefly: Inhibition of MEK in human WM-NCI cells assessed as decreased ERK phosphorylation at 2 micromol/L incubated for 60 mins by Western blotting analysis. The format is cell-based. The following applies: dose 2.0 µmol/L.
A further data set relates to WM35. Description: Inhibition of MEK in human WM35 cells assessed as decreased ERK phosphorylation at 2 micromol/L incubated for 60 mins by Western blotting analysis. It is filed as cell-based. The following applies: dose 2.0 µmol/L.
Another data set has as its system HT-1080. Briefly: Antiproliferative activity against human HT-1080 cells expressing N-Ras Q61K mutant assessed as decrease in cell growth incubated for 72 hrs by CellTiter-Glo based luminescence assay. The format is functional. The following applies: HT-1080, 72 h. An outline of the steps: as §2
Another data set has as its system HT-29. Description: Antiproliferative activity against human HT-29 cells expressing B-Raf V600E mutant assessed as decrease in cell growth incubated for 72 hrs by CellTiter-Glo based luminescence assay. The format is functional. The conditions noted are these: HT-29, 72 h. An outline of the steps: as §2
The next data set has as its system WM-3434. Briefly: Inhibition of MEK in human WM-3434 cells assessed as decreased ERK phosphorylation at 2 micromol/L incubated for 60 mins by Western blotting analysis. The format is cell-based. The conditions noted are these: dose 2.0 µmol/L.
For a further data set, the system named is SK-MEL-2. Briefly: Antiproliferative activity against human SK-MEL-2 cells expressing N-Ras Q61R mutant assessed as decrease in cell growth incubated for 72 hrs by CellTiter-Glo based luminescence assay. The following applies: SK-MEL-2, 72 h. The format is functional. An outline of the steps: as §2
The nature of data set [7]: Inhibition of MEK in human HT-1080 cells expressing N-Ras2 Q61K mutant assessed as inhibition of ERK phosphorylation incubated for 60 mins by Western blotting analysis. It is filed as cell-based. The conditions noted are these: HT-1080, 1 h. In short, it runs like this: as §1
The nature of data set [8]: Inhibition of MEK in human HFF cells assessed as inhibition of ERK phosphorylation incubated for 60 mins by Western blotting analysis. It is filed as cell-based. The conditions noted are these: 1 h. In short, it runs like this:
as §1

Data set [9] in a line: Cytotoxicity against human PrEC cells assessed as decrease in cell growth incubated for 72 hrs by CellTiter-Glo based luminescence assay. The format is toxicity. In short, it runs like this: as §2
The nature of data set [10]: Inhibition of MEK in human HT-29 cells expressing B-Raf V600E mutant assessed as inhibition of ERK phosphorylation incubated for 60 mins by Western blotting analysis. It is filed as cell-based. The following applies: HT-29, 1 h. An outline of the steps:
as §1

A short description of data set [11]: Antiproliferative activity against human A375P cells expressing B-Raf V600E mutant assessed as decrease in cell growth incubated for 72 hrs by CellTiter-Glo based luminescence assay. It is filed as functional. In short, it runs like this:
as §2

Data set [12] can be described thus: Inhibition of MEK in human HCT-116 cells expressing K-Ras2 G13D mutant assessed as inhibition of ERK phosphorylation incubated for 60 mins by Western blotting analysis. It is filed as cell-based. The following applies: HCT-116, 1 h. In short, it runs like this: as §1
A short description of data set [13]: Inhibition of MEK in human COLO 205 cells expressing B-Raf V600E mutant assessed as inhibition of ERK phosphorylation incubated for 60 mins by Western blotting analysis. It is filed as cell-based. The following applies: COLO 205, 1 h. In short, it runs like this: as §1
Another data set concerns HCT-116. Briefly: Antiproliferative activity against human HCT-116 cells expressing K-Ras G13D mutant assessed as decrease in cell growth incubated for 72 hrs by CellTiter-Glo based luminescence assay. The format is functional. The following applies: HCT-116, 72 h. In short, it runs like this: as §2
Data set [14] in a line: Cytotoxicity against human HFF cells assessed as decrease in cell growth incubated for 72 hrs by CellTiter-Glo based luminescence assay. The format is toxicity. In short, it runs like this: as §2
A short description of data set [15]: Inhibition of MEK in human HMEC cells assessed as inhibition of ERK phosphorylation incubated for 60 mins by Western blotting analysis. The format is cell-based. The conditions noted are these: 1 h. In short, it runs like this:
as §1

The nature of data set [16]: Cytotoxicity against human HMEC cells assessed as decrease in cell growth incubated for 72 hrs by CellTiter-Glo based luminescence assay. It is filed as toxicity. In short, it runs like this:
as §2

The next data set concerns COLO 205. Briefly: Antiproliferative activity against human COLO 205 cells expressing B-Raf V600E mutant assessed as decrease in cell growth incubated for 72 hrs by CellTiter-Glo based luminescence assay. It is filed as functional. The following applies: COLO 205, 72 h. An outline of the steps: as §2
In data set [17] the test system is Melanocyte. Briefly: Induction of cell cycle arrest in normal human Melanocyte cells assessed as accumulation of cells at G1 phase at 10 uM incubated for 24 hrs by flow cytometry analysis. It is filed as toxicity, cell-based. An outline of the steps:
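Normal human melanocytes exposed to 1 and 10 μmol/L for 24 h. Cell cycle distribution measured by flow cytometry on a FACScan.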
(In general: In flow cytometry, cells or beads pass a laser one at a time.)

The next data set relates to A375P. Briefly: Anti-tumor activity against human A375P cells xenografted in nude mouse assessed as decreased tumorigenesis at 50 mg/kg administered daily for 21 days and then observed an additional 14 days following cessation of treatment and measured after 55 days. The format is functional, organism-based. The conditions noted are these: time 21.0 day. In short, it runs like this:
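Female nude mice, 8–12 weeks old, injected s.c. with 5×10^6 A375P cells in Matrigel. Treatment began 3 weeks later at tumor volume 150–250 mm³, groups of eight randomized. Daily i.p. dosing for 21 days in 2% N,N-dimethylacetamide/2% Cremophor EL/96% acidified water (pH ~4–5), vehicle controls. Caliper tumor volume twice weekly for 55 days; mean ±SE.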

The nature of data set [18]: In vivo inhibition of ERK phosphorylation in human A375P cells xenografted in nude mouse at 50 mg/kg administered daily for 21 days and then observed an additional 14 days following cessation of treatment relative to control. The format is functional. The following applies: 504 h, time 21 day.
The target of data set [19] is RAF proto-oncogene serine/threonine-protein kinase (Homo sapiens, UniProt P04049). Description: Inhibition of c-Raf (unknown origin) assessed as apparent inhibition constant. The following applies: read-out: Ki(app).
Data set [20] can be described thus: Toxicity in nude mouse xenografted with human A375P cells assessed as body weight change at 50 mg/kg administered daily for 21 days and then observed an additional 14 days following cessation of treatment. The format is organism-based. The following applies: in vivo, 504 h, time 21 day.
Data set [21] is described as follows: Inhibition of BRAF V599E mutant (unknown origin) assessed as apparent inhibition constant incubated for 25 mins in presence of gamma-[33P]ATP. On the set-up: species or system Homo sapiens. The following applies: read-out: Ki(app).

This is an account of results in ChEMBL document CHEMBL5661971 (Cancer Res, 2006).

Calls of active or inactive are those of the source. No cut-off for these calls is given here.

Chain of RAF proto-oncogene serine/threonine-protein kinase (P04049 whole entry): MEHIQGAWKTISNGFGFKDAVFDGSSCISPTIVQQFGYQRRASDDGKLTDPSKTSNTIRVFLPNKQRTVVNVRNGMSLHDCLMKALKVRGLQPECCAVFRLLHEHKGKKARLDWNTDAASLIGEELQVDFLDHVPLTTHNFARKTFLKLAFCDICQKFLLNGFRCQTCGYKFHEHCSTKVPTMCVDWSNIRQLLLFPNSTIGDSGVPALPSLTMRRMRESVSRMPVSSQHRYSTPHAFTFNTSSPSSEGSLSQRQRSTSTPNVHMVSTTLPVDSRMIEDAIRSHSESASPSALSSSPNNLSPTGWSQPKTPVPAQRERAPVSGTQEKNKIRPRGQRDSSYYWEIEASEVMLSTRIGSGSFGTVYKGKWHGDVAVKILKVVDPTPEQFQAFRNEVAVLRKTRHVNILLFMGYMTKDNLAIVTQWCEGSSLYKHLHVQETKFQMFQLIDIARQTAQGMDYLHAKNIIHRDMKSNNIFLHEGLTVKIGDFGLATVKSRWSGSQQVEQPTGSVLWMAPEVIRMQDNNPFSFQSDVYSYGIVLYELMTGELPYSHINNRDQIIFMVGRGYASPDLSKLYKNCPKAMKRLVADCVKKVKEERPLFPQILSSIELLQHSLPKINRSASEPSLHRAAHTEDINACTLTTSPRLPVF

On to `O=C(NOCC1CC1)c1ccc(F)c(F)c1Nc1ccc(I)cc1Cl` [CI-1040], for which the EC50 (commonly the concentration needed to bring the measured effect to its halfway point) in data set [1] stood at 39 nM; in data set [2] it was 290 nM; in the data set with Malme-3M it was 440 nM; in data set [4] it was 86 nM; in the data set on SK-MEL-28 it was 220 nM; in data set [5] it was 520 nM. Moreover, the EC50 in data set [6] was found to be 210 nM; with HT-1080, 1600 nM; with HT-29, 360 nM; in the data set with SK-MEL-2, 360 nM; in [7] it was 66 nM; in [8], 4800 nM. Further, the EC50 was 88 nM in [10]; 240 nM in data set [11]; 61 nM in data set [12]; 47 nM in [13]; 2200 nM in the data set on HCT-116; 11 nM in [15]. In addition, the EC50 with COLO 205 was determined as 230 nM. Moreover, the inhibition entry in the data set on Melanocyte [3], with WM-NCI, with WM35 and with WM-3434 was “Active” each time. Besides, the results for the EC50 at 72 h in data set [9], in [14] and in data set [16] were 490 nM, 4900 nM and 580 nM, respectively.
As for `CN(C)CCOc1ccc(-c2nc(-c3ccncc3)c(-c3ccc4c(c3)CC/C4=N\O)[nH]2)cc1` [SB590885], the EC50 in the data set with Malme-3M is 150 nM; with SK-MEL-28, 120 nM; with HT-1080, 13000 nM; in the data set on HT-29, 870 nM; with SK-MEL-2 it was 550 nM; in [11], 370 nM. For the same molecule, the values for the EC50 in the data set on HCT-116 and in the data set on COLO 205 were 4600 nM and 100 nM, respectively. Besides, the Activity entry (in the data set on Melanocyte [17]; in data set [20]) was “Toxic” in each case. Further, in the data set on A375P, the result was Active. The EC50 at 72 h in data set [9] was over 13000 nM; in data set [14] it was over 12000 nM; in [16] it was 9200 nM. The inhibition in vivo (usually the percentage by which the read-out fell short of the control) at 50 mg/kg in [18] is about 50%. For the same molecule, in data set [19], the Ki turned out to be 1.72 nM.
`CNC(=O)c1cc(Oc2ccc(NC(=O)Nc3ccc(Cl)c(C(F)(F)F)c3)cc2)ccn1` [SORAFENIB]: in [21], the Ki came to 38 nM.
